Data: ChEMBL document CHEMBL4130545, “Lupane-Type Triterpenes of Phoradendron vernicosum” (J Nat Prod, 2017)
pIC50: −log10 of the molar value.

Key:
SiHa [1] = test: Antiproliferative activity in human SiHa cells by sulforhodamine B assay; assay type: functional, cell-based
Outline: (§1)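 Cells grown in D-MEM with 10% (v/v) FBS, 100 U/mL penicillin G and 100 μg/mL streptomycin, at 37 °C under 5% CO2 and 95% humidity. Cytotoxic and antiproliferative effects were measured by the sulforhodamine B method of Skehan et al. CC50 (cytotoxic) or IC50 (antiproliferative) is the concentration giving 50% growth reduction. Docetaxel was the positive control. Triplicate tests.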

KB [2] = test: Antiproliferative activity in human KB cells by sulforhodamine B assay; assay type: functional, cell-based; outline: as §1
HEp-2 [3] = test: Antiproliferative activity in human Hep2 cells by sulforhodamine B assay; assay type: functional, cell-based; outline: as §1
HeLa [4] = test: Antiproliferative activity in human HeLa cells by sulforhodamine B assay; assay type: functional, cell-based; outline: as §1
[5] = Cytotoxic activity in African green monkey Vero cells by sulforhodamine B assay; assay type: cell-based; details: chlorocebus sabaeus; outline: as §1
MCF7 [6] = test: Cytotoxic activity in human MCF7 cells by sulforhodamine B assay; assay type: functional
Outline: (§2)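 Cell lines grown in D-MEM with 10% (v/v) FBS, 100 U/mL penicillin G and 100 μg/mL streptomycin at 37 °C, 5% CO2, 95% humidity. Cytotoxicity was measured by the Skehan method. CC50 was taken as the concentration that reduces cell growth by 50%. Docetaxel served as positive control, and each test was run in triplicate.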

DU-145 [7] = test: Antiproliferative activity in human DU145 cells by sulforhodamine B assay; assay type: functional, cell-based; outline: as §1
SiHa [8] = test: Cytotoxic activity in human SiHa cells by sulforhodamine B assay; assay type: functional; outline: as §2
MCF7 [9] = test: Antiproliferative activity in human MCF7 cells by sulforhodamine B assay; assay type: functional, cell-based; outline: as §1
[10] = Cytotoxic activity in HEK293 cells by sulforhodamine B assay; assay type: cell-based; details: human; outline: as §1
HeLa [11] = test: Cytotoxic activity in human HeLa cells by sulforhodamine B assay; assay type: functional; outline: as §2
HEK293 = test: Antiproliferative activity in HEK293 cells by sulforhodamine B assay; assay type: cell-based; details: Homo sapiens; outline: as §1
MDA-MB-231 [12] = test: Antiproliferative activity in human MDA-MB-231 cells by sulforhodamine B assay; assay type: functional, cell-based; outline: as §1
KB [13] = test: Cytotoxic activity in human KB cells by sulforhodamine B assay; assay type: functional; outline: as §2
Vero = test: Antiproliferative activity in African green monkey Vero cells by sulforhodamine B assay; assay type: cell-based; details: Chlorocebus sabaeus; outline: as §1
DU-145 [14] = test: Cytotoxic activity in human DU145 cells by sulforhodamine B assay; assay type: functional; outline: as §2
HEp-2 [15] = test: Cytotoxic activity in human Hep2 cells by sulforhodamine B assay; assay type: functional; outline: as §2
MDA-MB-231 [16] = test: Cytotoxic activity in human MDA-MB-231 cells by sulforhodamine B assay; assay type: functional; outline: as §2
[17] = Selectivity index, ratio of cytotoxic CC50 for African green monkey Vero cells to cytotoxic CC50 for human KB cells; assay type: toxicity; details: Vero cells versus KB cells, read-out: Selectivity Index
Outline: (§3)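 Selectivity index for harmfulness to normal cells: the normal-cell (Vero or HEK293) CC50 or IC50 over the cancer-cell value from the same assay type. Each value is from sulforhodamine B growth-reduction tests done in triplicate in D-MEM/10% FBS at 37 °C, 5% CO2.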

[18] = Selectivity index, ratio of antiproliferative IC50 for African green monkey Vero cells to antiproliferative IC50 for human Hep2 cells; assay type: toxicity; details: Vero cells versus Hep2 cells, read-out: Ratio IC50; outline: as §3
[19] = Selectivity index, ratio of cytotoxic CC50 for African green monkey Vero cells to cytotoxic CC50 for human DU145 cells; assay type: toxicity; details: Vero cells versus DU145 cells, read-out: Selectivity Index; outline: as §3
[20] = Selectivity index, ratio of cytotoxic CC50 for African green monkey Vero cells to cytotoxic CC50 for human MDA-MB-231 cells; assay type: toxicity; details: Vero cells versus MDA-MB-231 cells, read-out: Selectivity Index; outline: as §3
[21] = Selectivity index, ratio of cytotoxic CC50 for African green monkey Vero cells to cytotoxic CC50 for human MCF7 cells; assay type: toxicity; details: Vero cells versus MCF7 cells, read-out: Selectivity Index; outline: as §3
[22] = Selectivity index, ratio of antiproliferative IC50 for African green monkey Vero cells to antiproliferative IC50 for human MCF7 cells; assay type: toxicity; details: Vero cells versus MCF7 cells, read-out: Ratio IC50; outline: as §3
[23] = Selectivity index, ratio of antiproliferative IC50 for African green monkey Vero cells to antiproliferative IC50 for human KB cells; assay type: toxicity; details: Vero cells versus KB cells, read-out: Ratio IC50; outline: as §3
[24] = Selectivity index, ratio of cytotoxic CC50 for African green monkey Vero cells to cytotoxic CC50 for human SiHa cells; assay type: toxicity; details: Vero cells versus SiHa cells, read-out: Selectivity Index; outline: as §3
[25] = Selectivity index, ratio of antiproliferative IC50 for African green monkey Vero cells to antiproliferative IC50 for human SiHa cells; assay type: toxicity; details: Vero cells versus SiHa cells, read-out: Ratio IC50; outline: as §3
[26] = Selectivity index, ratio of cytotoxic CC50 for African green monkey Vero cells to cytotoxic CC50 for human Hep2 cells; assay type: toxicity; details: Vero cells versus Hep2 cells, read-out: Selectivity Index
[27] = Selectivity index, ratio of cytotoxic CC50 for African green monkey Vero cells to cytotoxic CC50 for human HeLa cells; assay type: toxicity; details: Vero cells versus HeLa cells, read-out: Selectivity Index; outline: as §3
[28] = Selectivity index, ratio of antiproliferative IC50 for African green monkey Vero cells to antiproliferative IC50 for human HeLa cells; assay type: toxicity; details: Vero cells versus HeLa cells, read-out: Ratio IC50; outline: as §3

Structure (SMILES) | pIC50 (SiHa [1]) | pIC50 (KB [2]) | pIC50 (HEp-2 [3]) | pIC50 (HeLa [4]) | CC50 [5] [µM] | CC50 (MCF7 [6]) [µM] | pIC50 (DU-145 [7]) | CC50 (SiHa [8]) [µM] | pIC50 (MCF7 [9]) | CC50 [10] [µM] | CC50 (HeLa [11]) [µM] | pIC50 (HEK293) | pIC50 (MDA-MB-231 [12]) | CC50 (KB [13]) [µM] | pIC50 (Vero) | CC50 (DU-145 [14]) [µM] | CC50 (HEp-2 [15]) [µM] | CC50 (MDA-MB-231 [16]) [µM] | selectivity ratio [21] | selectivity ratio [25] | other results
C=C(C=O)[C@@H]1CC[C@]2(C(=O)O)CC[C@]3(C)[C@H](CC[C@@H]4[C@@]5(C)CC[C@@H](O)[C@](C)(CO)[C@@H]5CC[C@]43C)[C@@H]12 | 3.90 | < 3.30 | < 3.30 | 3.97 | > 500 | > 500 | 4.05 | 92.2 | < 3.30 | > 500 | 182 | < 3.30 | 3.91 | > 500 | < 3.30 | 52.6 | > 500 | 106 |  |  | 
C=C(C)[C@@H]1CC[C@]2(C(=O)O)CC[C@]3(C)[C@H](CC[C@@H]4[C@@]5(C)CC[C@@H](O)[C@](C)(CO)[C@@H]5CC[C@]43C)[C@@H]12 | 3.30 to 4.24 | 3.30 to 4.90 | 3.30 to 4.12 | < 3.30 | > 500 | 31.7 to 98.5 | < 3.30 | 20.3 to 110 | 3.30 to 4.31 | 95.8 to 500 | 120 to 153 | 3.30 to 4.02 | 3.30 to 3.77 | 24.1 to 500 | < 3.30 | 53.1 to 97.2 | > 500 | 71.2 to 91.1 | 3 | 1.6 | selectivity ratio [17]: 18.3; selectivity ratio [18]: 1.3; selectivity ratio [19]: 1.8; selectivity ratio [20]: 1.3; selectivity ratio [22]: 1.9; selectivity ratio [23]: 18.3; selectivity ratio [24]: 4.7
C=C(C)[C@@H]1CC[C@]2(C(=O)O)CC[C@]3(C)[C@H](CC[C@@H]4[C@@]5(C)CC[C@H]6OC(C)(C)OC[C@]6(C)[C@@H]5CC[C@]43C)[C@@H]12 | 4.24 | 4.79 | < 3.30 | < 3.30 | > 500 | 84.6 | < 3.30 | > 500 | < 3.30 | 420 | > 500 | 3.18 | < 3.30 | 10.2 | < 3.30 | > 500 | 32.4 | > 500 | 5 | 11.3 | selectivity ratio [17]: 41; selectivity ratio [26]: 13; selectivity ratio [23]: 39.9
C=C(C)[C@@H]1CC[C@]2(CO)CC[C@]3(C)[C@H](CC[C@@H]4[C@@]5(C)CC[C@H](O)C(C)(C)[C@@H]5CC[C@]43C)[C@@H]12 [BETULIN] | < 3.30 | < 3.30 | < 3.30 | < 3.30 | > 500 | > 500 | 3.86 | > 500 | < 3.30 | > 500 | > 500 | < 3.30 | < 3.30 | > 500 | < 3.30 | 162 | > 500 | > 500 |  |  | 
C=C(C)[C@@H]1CC[C@]2(CO)CC[C@]3(C)[C@H](CC[C@@H]4[C@@]5(C)CCC(=O)C(C)(C)[C@@H]5CC[C@]43C)[C@@H]12 [BETULONE] | < 3.30 | < 3.30 | < 3.30 | < 3.30 | > 500 | > 500 | < 3.30 | 197 | < 3.30 | > 500 | 136 | < 3.30 | < 3.30 | > 500 | < 3.30 | 102 | > 500 | 136 |  |  | 
C=C(C)[C@@H]1CC[C@]2(C(=O)O)CC[C@]3(C)[C@H](CC[C@@H]4[C@@]5(C)CCC(=O)C(C)(C)[C@@H]5CC[C@]43C)[C@@H]12 [BETUNOLIC ACID] | < 3.30 | < 3.30 | < 3.30 | < 3.30 | > 500 | > 500 | < 3.30 | 117 | < 3.30 | > 500 | > 500 | < 3.30 | < 3.30 | > 500 | < 3.30 | 139 | > 500 | 60.9 |  |  | 
C=C(C)[C@@H]1CC[C@]2(C(=O)O)CC[C@]3(C)[C@H](CC[C@@H]4[C@@]5(C)CC[C@@H](O)C(C)(C)[C@@H]5CC[C@]43C)[C@@H]12 [EPIBETULINIC ACID] | 3.93 | < 3.30 | < 3.30 | 4.04 | 107 | 154 | < 3.30 | 113 | 4.04 | > 500 | 118 | < 3.30 | < 3.30 | > 500 | 3.93 | > 500 | > 500 | > 500 | 0.7 | 1 | selectivity ratio [27]: 0.9; selectivity ratio [22]: 1.2; selectivity ratio [28]: 1.3; selectivity ratio [24]: 0.9
C=C(C)[C@@H]1CC[C@]2(C)CC[C@]3(C)[C@H](CC[C@@H]4[C@@]5(C)CCC(=O)C(C)(C)[C@@H]5CC[C@]43C)[C@@H]12 [LUPENONE] | < 3.30 | < 3.30 | < 3.30 | < 3.30 | > 500 | > 500 | < 3.30 | > 500 | < 3.30 | > 500 | > 500 | < 3.30 | < 3.30 | > 500 | < 3.30 | > 500 | > 500 | > 500 |  |  | 
CC1(C)CC[C@]2(C(=O)O)CC[C@]3(C)C(=CC[C@@H]4[C@@]5(C)CC[C@H](O)C(C)(C)[C@@H]5CC[C@]43C)[C@@H]2C1 [OLEANOLIC_ACID] | 3.96 | < 3.30 | < 3.30 | 3.69 | > 500 | > 500 | 3.91 | 109 | < 3.30 | > 500 | > 500 | < 3.30 | 3.87 | > 500 | < 3.30 | 65.6 | > 500 | 106 |  |  | 
